The target of one series is Mu opioid (MOR) (Homo sapiens, UniProt P35372). The series is described as follows: NIMH PDSP binding screen. The following applies: read-out: Inhibition (%) Mu opioid (MOR).
A short description of series [1]: Microsomal stability assay in liver microsomes. The following applies: mouse, pH 7.4. It counts as in vitro ADME. An outline of the steps:
(§1)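 Test compound was taken from a 1 mM DMSO stock. It was preincubated 5 min at 37 °C with liver microsomes in 0.1 M phosphate buffer, pH 7.4. Reaction was started with an NADPH regenerating system (glucose-6-phosphate, NADPH, glucose-6-phosphate dehydrogenase, MgCl2) and quenched with methanol at 0, 10, 20, 30 and 60 min. Samples were centrifuged and read by LC-MS SIM as peak area ratio to internal standard. k = negative slope of ln ratio vs time; CLint = k/P (P = protein concentration). Duplicates or triplicates were averaged.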
In general terms: Liver microsomes are a subcellular fraction often used to study metabolism.

Another series concerns the target T1, mouse sEH (Mus musculus, UniProt P34914).
T1 sequence (P34914 1-554): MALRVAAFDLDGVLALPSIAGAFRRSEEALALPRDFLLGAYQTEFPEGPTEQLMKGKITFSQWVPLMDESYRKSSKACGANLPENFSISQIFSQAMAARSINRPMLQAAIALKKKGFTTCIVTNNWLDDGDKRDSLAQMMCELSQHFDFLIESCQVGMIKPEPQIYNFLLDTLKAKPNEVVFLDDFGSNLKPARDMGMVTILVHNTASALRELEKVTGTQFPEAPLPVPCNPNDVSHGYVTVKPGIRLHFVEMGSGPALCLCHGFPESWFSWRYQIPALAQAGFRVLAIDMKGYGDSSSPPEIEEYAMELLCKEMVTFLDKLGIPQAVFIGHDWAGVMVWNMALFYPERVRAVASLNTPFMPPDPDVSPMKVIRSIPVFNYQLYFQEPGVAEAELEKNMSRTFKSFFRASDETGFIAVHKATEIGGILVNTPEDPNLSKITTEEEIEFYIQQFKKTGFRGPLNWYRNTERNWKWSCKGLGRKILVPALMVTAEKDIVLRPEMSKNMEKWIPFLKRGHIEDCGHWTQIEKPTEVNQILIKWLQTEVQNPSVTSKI
The series is described as follows: sEH inhibition assay. Type of series: biochemical.

The next series concerns the target 5-HT1B (Homo sapiens, UniProt P28222). In words: NIMH PDSP binding screen. To be noted: read-out: Inhibition (%) 5-HT1B.
The next series addresses Kappa opioid (KOR) (Homo sapiens, UniProt P41145). In words: NIMH PDSP binding screen. The following applies: read-out: Inhibition (%) Kappa opioid (KOR).
Another series addresses T2, human sEH (Homo sapiens, UniProt P34913).
T2 sequence (P34913 1-555): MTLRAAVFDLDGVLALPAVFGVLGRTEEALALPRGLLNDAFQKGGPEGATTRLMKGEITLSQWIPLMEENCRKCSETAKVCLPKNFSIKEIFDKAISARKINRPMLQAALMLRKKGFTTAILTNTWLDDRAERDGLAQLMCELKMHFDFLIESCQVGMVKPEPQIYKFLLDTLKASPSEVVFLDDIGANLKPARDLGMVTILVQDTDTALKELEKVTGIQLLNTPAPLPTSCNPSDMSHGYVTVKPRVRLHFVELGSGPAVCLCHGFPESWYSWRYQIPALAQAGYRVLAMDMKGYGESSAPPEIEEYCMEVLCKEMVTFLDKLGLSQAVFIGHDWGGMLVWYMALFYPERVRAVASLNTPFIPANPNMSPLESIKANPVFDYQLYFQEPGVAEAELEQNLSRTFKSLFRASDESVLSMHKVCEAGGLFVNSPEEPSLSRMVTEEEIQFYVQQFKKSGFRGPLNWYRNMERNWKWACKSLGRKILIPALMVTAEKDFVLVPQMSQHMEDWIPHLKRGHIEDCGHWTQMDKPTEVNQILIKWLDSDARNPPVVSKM
The series is described as follows: sEH inhibition assay. Type of series: biochemical.

A further series deals with 5-HT2A (Homo sapiens, UniProt P28223). The series is described as follows: NIMH PDSP binding screen. The following applies: read-out: Inhibition (%) 5-HT2A.
Chain of 5-HT2A (P28223 whole entry, species assumed): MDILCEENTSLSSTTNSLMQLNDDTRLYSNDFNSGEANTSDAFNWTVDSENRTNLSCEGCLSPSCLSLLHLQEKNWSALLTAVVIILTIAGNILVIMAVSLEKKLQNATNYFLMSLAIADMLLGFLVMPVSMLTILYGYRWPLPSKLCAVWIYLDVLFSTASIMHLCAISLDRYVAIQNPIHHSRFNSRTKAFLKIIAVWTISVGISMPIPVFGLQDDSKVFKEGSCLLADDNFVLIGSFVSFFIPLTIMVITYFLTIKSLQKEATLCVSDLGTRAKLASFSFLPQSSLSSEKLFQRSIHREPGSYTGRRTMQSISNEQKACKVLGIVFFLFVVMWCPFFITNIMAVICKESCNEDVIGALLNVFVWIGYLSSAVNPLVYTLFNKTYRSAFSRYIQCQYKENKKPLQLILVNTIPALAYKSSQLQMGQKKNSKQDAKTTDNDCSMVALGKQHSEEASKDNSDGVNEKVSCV
Another series addresses T3, rat sEH (Rattus norvegicus, UniProt P80299).
T3 sequence (P80299 1-554): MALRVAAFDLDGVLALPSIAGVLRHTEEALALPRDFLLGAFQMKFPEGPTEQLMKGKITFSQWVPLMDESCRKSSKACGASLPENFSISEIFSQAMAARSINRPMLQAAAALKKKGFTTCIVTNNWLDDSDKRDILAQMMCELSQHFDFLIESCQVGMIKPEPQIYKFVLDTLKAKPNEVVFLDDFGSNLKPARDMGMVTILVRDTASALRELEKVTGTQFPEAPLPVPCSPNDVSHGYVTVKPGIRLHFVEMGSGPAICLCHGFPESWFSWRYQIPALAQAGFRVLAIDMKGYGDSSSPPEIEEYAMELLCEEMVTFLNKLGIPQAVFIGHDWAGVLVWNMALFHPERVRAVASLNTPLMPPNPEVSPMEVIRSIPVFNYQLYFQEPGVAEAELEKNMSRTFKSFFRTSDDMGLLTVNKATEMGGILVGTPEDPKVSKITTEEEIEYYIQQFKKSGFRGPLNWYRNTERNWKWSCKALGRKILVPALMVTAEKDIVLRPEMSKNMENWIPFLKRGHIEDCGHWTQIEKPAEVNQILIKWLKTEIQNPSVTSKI
The series is described as follows: sEH inhibition assay. It counts as biochemical.

Series [2] can be described thus: Microsomal stability assay in liver microsomes. It counts as in vitro ADME. The following applies: human, pH 7.4. An outline of the steps: as §1
The target in the next series is Delta opioid (DOR) (Homo sapiens, UniProt P41143). The series is described as follows: NIMH PDSP binding screen. The following applies: read-out: Inhibition (%) Delta opioid (DOR).
Chain of Delta opioid (DOR) (P41143 whole entry): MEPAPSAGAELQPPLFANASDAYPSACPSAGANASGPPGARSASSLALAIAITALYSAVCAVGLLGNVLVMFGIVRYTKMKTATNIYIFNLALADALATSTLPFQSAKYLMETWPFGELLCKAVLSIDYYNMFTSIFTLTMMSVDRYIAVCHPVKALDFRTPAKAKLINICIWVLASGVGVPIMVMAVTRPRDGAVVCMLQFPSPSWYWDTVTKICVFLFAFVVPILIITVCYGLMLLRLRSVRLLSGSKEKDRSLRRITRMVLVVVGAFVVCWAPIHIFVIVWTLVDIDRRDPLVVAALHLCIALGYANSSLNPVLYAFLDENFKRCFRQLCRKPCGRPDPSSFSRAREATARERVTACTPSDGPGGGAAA
In a further series the target is Nociceptin (NOP) (Homo sapiens, UniProt P41146). In words: NIMH PDSP binding screen. The following applies: read-out: Inhibition (%) Nociceptin (NOP).
Chain of Nociceptin (NOP) (P41146 whole entry): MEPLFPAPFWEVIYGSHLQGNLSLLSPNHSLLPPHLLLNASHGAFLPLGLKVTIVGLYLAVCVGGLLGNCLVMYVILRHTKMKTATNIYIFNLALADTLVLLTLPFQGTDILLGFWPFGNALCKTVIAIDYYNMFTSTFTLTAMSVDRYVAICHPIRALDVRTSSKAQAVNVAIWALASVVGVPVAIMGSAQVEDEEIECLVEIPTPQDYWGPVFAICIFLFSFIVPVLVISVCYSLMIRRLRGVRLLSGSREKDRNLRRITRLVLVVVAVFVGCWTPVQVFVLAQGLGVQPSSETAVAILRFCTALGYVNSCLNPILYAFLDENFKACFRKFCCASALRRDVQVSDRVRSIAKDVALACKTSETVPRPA
Another series concerns the target T4, 5-HT2C (Homo sapiens, UniProt P28335).
T4 sequence (P28335 33-458): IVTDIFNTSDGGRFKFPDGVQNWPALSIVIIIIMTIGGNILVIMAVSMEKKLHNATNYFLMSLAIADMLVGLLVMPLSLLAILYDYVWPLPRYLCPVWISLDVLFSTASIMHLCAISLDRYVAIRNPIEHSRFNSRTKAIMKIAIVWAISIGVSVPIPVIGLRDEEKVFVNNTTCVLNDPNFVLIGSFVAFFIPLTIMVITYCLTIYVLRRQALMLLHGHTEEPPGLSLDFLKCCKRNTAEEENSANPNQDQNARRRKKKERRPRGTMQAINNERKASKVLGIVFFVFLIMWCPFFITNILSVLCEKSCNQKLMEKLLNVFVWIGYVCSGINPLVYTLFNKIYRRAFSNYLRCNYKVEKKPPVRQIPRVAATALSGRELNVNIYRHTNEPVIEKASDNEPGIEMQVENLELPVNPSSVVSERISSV
In words: NIMH PDSP binding screen. The following applies: read-out: Inhibition (%) 5-HT2C.

Bounds are passed on as bounds.

Chain of Mu opioid (MOR) (P35372 whole entry): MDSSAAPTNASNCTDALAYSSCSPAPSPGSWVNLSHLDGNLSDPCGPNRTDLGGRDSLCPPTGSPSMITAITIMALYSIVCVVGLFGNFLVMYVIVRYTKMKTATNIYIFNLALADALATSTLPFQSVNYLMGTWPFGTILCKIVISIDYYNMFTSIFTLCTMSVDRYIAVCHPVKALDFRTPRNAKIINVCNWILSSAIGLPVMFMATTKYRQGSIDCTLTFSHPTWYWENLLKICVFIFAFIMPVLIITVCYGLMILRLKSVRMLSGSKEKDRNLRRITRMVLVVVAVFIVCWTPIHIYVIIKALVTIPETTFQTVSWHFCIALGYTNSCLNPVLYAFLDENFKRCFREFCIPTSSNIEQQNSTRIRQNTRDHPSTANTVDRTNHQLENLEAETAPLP
Chain of Kappa opioid (KOR) (P41145 whole entry): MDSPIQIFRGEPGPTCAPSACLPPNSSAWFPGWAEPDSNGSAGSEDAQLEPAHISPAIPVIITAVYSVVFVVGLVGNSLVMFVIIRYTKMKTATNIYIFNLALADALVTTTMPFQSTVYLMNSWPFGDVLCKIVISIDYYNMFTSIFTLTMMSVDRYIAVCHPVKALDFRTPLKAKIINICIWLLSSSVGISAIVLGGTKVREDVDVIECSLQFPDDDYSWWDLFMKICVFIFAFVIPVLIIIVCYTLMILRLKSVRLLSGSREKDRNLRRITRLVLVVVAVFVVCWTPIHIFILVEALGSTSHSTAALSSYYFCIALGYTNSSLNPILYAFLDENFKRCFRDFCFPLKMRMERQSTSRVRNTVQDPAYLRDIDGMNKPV
Chain of 5-HT1B (P28222 whole entry, species assumed): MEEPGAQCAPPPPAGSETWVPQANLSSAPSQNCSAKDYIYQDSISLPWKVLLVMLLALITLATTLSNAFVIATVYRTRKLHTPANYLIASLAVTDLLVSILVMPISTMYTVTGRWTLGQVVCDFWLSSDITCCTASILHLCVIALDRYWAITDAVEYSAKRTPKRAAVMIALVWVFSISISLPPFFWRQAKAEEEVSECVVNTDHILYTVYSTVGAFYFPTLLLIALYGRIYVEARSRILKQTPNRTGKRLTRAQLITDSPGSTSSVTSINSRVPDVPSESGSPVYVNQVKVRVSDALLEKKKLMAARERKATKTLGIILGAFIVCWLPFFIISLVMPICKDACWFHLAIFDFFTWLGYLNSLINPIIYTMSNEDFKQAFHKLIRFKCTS

In general, half-life refers to the time needed for the level to fall by half in the phase considered. Read a low half-life as rapid decline. For orientation: microsomal CLint means a measure of how fast metabolising enzymes remove a compound, apart from limits set by blood flow. Low values mean slow turnover, high ones rapid turnover. In general, IC50 refers to the concentration that inhibits the measured activity by half. The low end stands for greater potency in that assay, the high end for weaker potency in that assay. Take `O=C(Nc1ccc(-c2cnc3ccccc3n2)cc1)C1CCN(S(=O)(=O)c2ccccc2Cl)CC1` [Compound 4m, 1-((2-chlorophenyl)sulfonyl)-N-(4-(quinoxalin-2-yl)phenyl)piperidine-4-carboxamide]: the inhibition at 10 µM at Mu opioid (MOR) is -1 ± 1.63%; on 5-HT1B it was 22.2 ± 6.67%; on Kappa opioid (KOR), 5.59 ± 6.57%; on 5-HT2A it was 1.96 ± 1.88%; on Delta opioid (DOR) it was -0.23 ± 11.9%; on Nociceptin (NOP) it was -5.22 ± 3.98%. Also, the inhibition at 10 µM at 5-HT2C was -18.2 ± 3.45%. For the same molecule, the half-life at 1 µM in series [1] is 32 min; in series [2], over 60 min. In addition, the microsomal CLint at 1 µM in series [1] stood at 42.8 µL/min/mg; in [2], 22.5 µL/min/mg. Further, the IC50 at mouse sEH came to 39.1 nM; against human sEH, 0.7 nM; at rat sEH it was 0.3 nM.

The record behind these values is PMC12814486 (Bioorganic & medicinal chemistry, 2025).
